Test results from ChEMBL document CHEMBL1156545, “Unusual C25 steroid isomers with bicyclo[4.4.1]A/B rings from a volcano ash-derived fungus Penicillium citrinum” (J Nat Prod, 2008).
The source made the active and inactive calls. The calls are words filed in the database; no cut-off is given here.

Assays:
[1] = target: T1, G-protein coupled receptor 12 (Homo sapiens) (UniProt P47775); assay: Activity at GPR12 expressed in CHO cells assessed as induction of cAMP production at 10 uM; assay type: functional, cell-based
T1 sequence (whole entry): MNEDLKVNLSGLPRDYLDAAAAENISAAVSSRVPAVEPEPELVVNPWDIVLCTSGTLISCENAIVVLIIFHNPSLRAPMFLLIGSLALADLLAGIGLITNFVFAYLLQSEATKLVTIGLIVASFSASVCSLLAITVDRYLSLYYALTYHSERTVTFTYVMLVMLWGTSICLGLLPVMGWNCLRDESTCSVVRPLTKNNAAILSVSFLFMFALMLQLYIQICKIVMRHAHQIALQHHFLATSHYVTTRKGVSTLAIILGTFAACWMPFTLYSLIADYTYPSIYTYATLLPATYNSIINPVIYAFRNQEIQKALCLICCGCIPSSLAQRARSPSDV
In short: (§1)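 Test compounds at 10 µM applied to CHO cells transfected with GPR12 and, in parallel, to untransfected wild-type CHO cells, which serve as the receptor-free comparison. The read-out is cAMP production in each cell line. The assay follows literature cAMP methods.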

CHO = assay: Induction of cAMP generation in wild-type CHO cells at 10 uM; assay type: functional, cell-based; settings: Cricetulus griseus; in short: as §1

Compound	Activity [1]	Activity (CHO)
C/C(=C\[C@@H](O)[C@H](C)O)[C@H]1CC[C@H]2C3=CC(=O)[C@H]4CC(=CC[C@H](O)C4)[C@H]3CC[C@]12C	Active	inactive
C[C@@H](O)/C=C/[C@](C)(O)[C@H]1CC[C@H]2C3=CC(=O)[C@H]4CC(=CC[C@H](O)C4)[C@H]3CC[C@@]21C	Active	inactive
CO[C@H](/C=C(\C)[C@H]1CC[C@H]2C3=CC(=O)[C@H]4CC(=CC[C@H](O)C4)[C@H]3CC[C@]12C)[C@@H](C)O	Active	inactive
C[C@H](O)/C=C/[C@](C)(O)[C@H]1CC[C@H]2C3=CC(=O)[C@H]4CC(=CC[C@H](O)C4)[C@H]3CC[C@@]21C	Active	inactive
C/C(=C\[C@H](O)[C@H](C)O)[C@H]1CC[C@H]2C3=CC(=O)[C@H]4CC(=CC[C@H](O)C4)[C@H]3CC[C@]12C	Active	inactive
